# Test results: ChEMBL document CHEMBL1158403, “Discovery of CP-533536: an EP2 receptor selective prostaglandin E2 (PGE2) agonist that induces local bone formation” (Bioorg Med Chem Lett, 2009)
# How the values were obtained:
# [1] = molecular target: T1, Prostaglandin E2 receptor EP2 subtype (Rattus norvegicus, UniProt Q62928); test: Inhibition of rat EP2 receptor expressed in HEK293 cells; format: cell-based
# Summary of the method: (§1)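 Rat EP₂ or rat EP₄ receptor stably transfected into HEK-293 cells. Membranes were prepared from these cells for the receptor binding assay.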
# [2] = molecular target: T1, Prostaglandin E2 receptor EP2 subtype; test: Agonist activity against rat EP2 receptor expressed in HEK293 cells assessed as stimulation of cAMP release; format: functional, cell-based
# [3] = molecular target: T2, Prostaglandin E2 receptor EP4 subtype (Rattus norvegicus, UniProt P43114); test: Inhibition of rat EP4 receptor expressed in HEK293 cells; format: cell-based; summary of the method: as §1
# T2 sequence (P43114 whole entry): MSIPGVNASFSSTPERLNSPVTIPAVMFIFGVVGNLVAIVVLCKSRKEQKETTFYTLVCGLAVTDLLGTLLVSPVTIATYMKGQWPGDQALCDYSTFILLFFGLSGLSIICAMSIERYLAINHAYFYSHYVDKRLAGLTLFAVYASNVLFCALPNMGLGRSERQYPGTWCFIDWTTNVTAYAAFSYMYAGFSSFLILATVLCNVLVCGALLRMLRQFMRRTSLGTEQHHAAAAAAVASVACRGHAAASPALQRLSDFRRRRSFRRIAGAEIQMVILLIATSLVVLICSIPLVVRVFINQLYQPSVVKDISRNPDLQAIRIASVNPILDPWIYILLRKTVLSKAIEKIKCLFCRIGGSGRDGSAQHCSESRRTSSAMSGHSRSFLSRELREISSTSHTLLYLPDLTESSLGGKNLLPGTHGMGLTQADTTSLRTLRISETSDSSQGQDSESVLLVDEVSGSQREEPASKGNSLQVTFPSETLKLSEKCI
# [4] = system: Rattus norvegicus; test: Induction of bone formation in rat assessed as bone mineral content at 3 mg/kg by peripheral quantitative computerized tomography
# [5] = system: Rattus norvegicus; test: Induction of bone formation in rat assessed as bone mineral density at 3 mg/kg by peripheral quantitative computerized tomography
# [6] = system: Rattus norvegicus; test: Induction of bone formation in rat assessed as total bone area at 3 mg/kg by peripheral quantitative computerized tomography
# [7] = system: Rattus norvegicus; test: Induction of bone formation in rat assessed as bone mineral density at 0.3 mg/kg by peripheral quantitative computerized tomography
# [8] = Half life in Sprague-Dawley rat at 1 mg/kg, iv; format: ADME, organism-based; parameters: dose 1 mg/kg, route intravenous; details: in vivo
# Summary of the method: (§2)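 Male Sprague–Dawley rats were given a single i.v. dose of 1 mg/kg. Half-life, clearance and steady-state volume of distribution were derived from the plasma pharmacokinetic profile.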
# [9] = system: Rattus norvegicus; test: Induction of bone formation in rat assessed as bone mineral density at 1 mg/kg by peripheral quantitative computerized tomography
# [10] = system: Rattus norvegicus; test: Induction of bone formation in rat assessed as total bone area at 0.3 mg/kg by peripheral quantitative computerized tomography
# [11] = Clearance in Sprague-Dawley rat at 1 mg/kg, iv; format: ADME, organism-based; parameters: dose 1 mg/kg, route intravenous; details: in vivo; summary of the method: as §2
# [12] = system: Rattus norvegicus; test: Induction of bone formation in rat assessed as bone mineral content at 0.3 mg/kg by peripheral quantitative computerized tomography
# [13] = Volume of distribution at steady state in Sprague-Dawley rat at 1 mg/kg, iv; format: ADME, organism-based; parameters: dose 1 mg/kg, route intravenous; details: in vivo, read-out: Vdss; summary of the method: as §2
# [14] = system: Rattus norvegicus; test: Induction of bone formation in rat assessed as bone mineral content at 1 mg/kg by peripheral quantitative computerized tomography
# [15] = system: Rattus norvegicus; test: Induction of bone formation in rat assessed as total bone area at 1 mg/kg by peripheral quantitative computerized tomography
# [16] = molecular target: T2, Prostaglandin E2 receptor EP4 subtype; test: Agonist activity against rat EP4 receptor expressed in HEK293 cells assessed as stimulation of cAMP release; format: functional, cell-based
# T1 sequence (Q62928 whole entry): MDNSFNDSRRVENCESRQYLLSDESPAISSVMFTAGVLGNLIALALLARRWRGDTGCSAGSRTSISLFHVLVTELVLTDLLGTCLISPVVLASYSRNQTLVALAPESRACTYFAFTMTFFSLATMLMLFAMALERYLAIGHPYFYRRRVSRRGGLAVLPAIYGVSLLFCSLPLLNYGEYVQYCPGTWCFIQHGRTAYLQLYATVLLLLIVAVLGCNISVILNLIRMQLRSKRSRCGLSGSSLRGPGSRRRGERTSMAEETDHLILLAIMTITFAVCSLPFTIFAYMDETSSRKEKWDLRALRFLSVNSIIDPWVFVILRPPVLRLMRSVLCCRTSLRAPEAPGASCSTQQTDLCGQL
IC50 [1],EC50 [2],IC50 [3],Compound,further results
63 nM,1.1 nM,> 3200 nM,CC(C)(C)c1ccc(CN(Cc2cccc(CCC(=O)O)c2)S(=O)(=O)c2nccs2)cc1,–
160 nM,94 nM,> 3200 nM,CCCCc1ccc(CN(CCCCCCC(=O)O)S(C)(=O)=O)cc1,–
270 nM,34.4 nM,> 3200 nM,CCCCc1ccc(CN(Cc2cccc(CCC(=O)O)c2)S(C)(=O)=O)cc1,–
2500 nM,–,> 3200 nM,CC(C)CC(O)CCCN(CCCCCCC(=O)O)S(C)(=O)=O (centres undefined),–
833 nM,413 nM,> 3200 nM,CCCCc1ccc(CN(CCc2ccc(CC(=O)O)cc2)S(C)(=O)=O)cc1,–
225 nM,134 nM,2530 nM,CCCCCC(O)CCCN(CCCCCCC(=O)O)S(C)(=O)=O (centres undefined),–
379 nM,48 nM,> 3200 nM,CC(C)(C)c1ccc(CN(Cc2cccc(CCC(=O)O)c2)S(C)(=O)=O)cc1,–
289 nM,457 nM,> 3200 nM,CS(=O)(=O)N(CCCCCCC(=O)O)Cc1ccc(-c2ccccc2)cc1,–
701 nM,407 nM,> 3200 nM,CCCCc1ccc(CN(CCCCOCC(=O)O)S(C)(=O)=O)cc1,–
654 nM,587 nM,> 3200 nM,CCCCc1ccc(CN(c2ccc(CCCC(=O)O)cc2)S(C)(=O)=O)cc1,–

# The remaining lines, values behind:
Compound,IC50 [1],EC50 [2],IC50 [3],further results
CC(C)(C)c1ccc(CN(Cc2cccc(CCC(=O)O)c2)S(=O)(=O)c2ccccn2)cc1,52 nM,2.3 nM,> 3200 nM,–
CC(C)(C)c1ccc(CN(Cc2cccc(CCC(=O)O)c2)S(=O)(=O)c2ccc(Cl)cc2)cc1,> 3200 nM,–,> 3200 nM,–
CCCCc1ccc(CN(Cc2ccccc2OCC(=O)O)S(C)(=O)=O)cc1,> 3200 nM,–,> 3200 nM,–
CC(C)(C)c1ccc(CN(Cc2cccc(OCC(=O)O)c2)S(C)(=O)=O)cc1,792 nM,203 nM,> 3200 nM,–
CC(C)(C)c1ccc(CN(CCCCCCC(=O)O)S(C)(=O)=O)cc1,590 nM,–,2470 nM,–
CCCCC(O)c1ccc(CN(CCCCCCC(=O)O)S(C)(=O)=O)cc1 (centres undefined),502 nM,423 nM,> 3200 nM,–
CC(C)(C)c1ccc(CN(Cc2cccc(CCC(=O)O)c2)S(=O)(=O)c2ccccc2)cc1,278 nM,0.2 nM,> 3200 nM,–
CCCCCC(O)CCCN(CCCCCC(=O)O)S(C)(=O)=O (centres undefined),910 nM,–,–,–
CCCCCC(O)CCCN(CCCCC(=O)O)S(C)(=O)=O (centres undefined),> 3200 nM,–,–,–
CCCCc1ccc(CN(c2ccccc2CCCC(=O)O)S(C)(=O)=O)cc1,494 nM,103 nM,> 3200 nM,–
CCCCc1ccc(CN(c2cccc(CCC(=O)O)c2)S(C)(=O)=O)cc1,> 3200 nM,–,> 3200 nM,–
CCCCCC(=O)c1ccc(CN(CCCCCCC(=O)O)S(C)(=O)=O)cc1,636 nM,887 nM,> 3200 nM,–
CCCCCC(O)c1ccc(CN(CCCCCCC(=O)O)S(C)(=O)=O)cc1 (centres undefined),93 nM,44 nM,> 3200 nM,–
CCCCc1ccc(CN(CCCOc2cccc(C(=O)O)c2)S(C)(=O)=O)cc1,3130 nM,–,> 3200 nM,–
CC(C)(C)c1ccc(CN(Cc2cccc(OCC(=O)O)c2)S(=O)(=O)c2cccnc2)cc1,50 nM,0.3 nM,> 3200 nM,Activity [4]: 53.5%; Activity [5]: 27.5%; Activity [6]: 20.6%; Activity [7]: 7.5%; half-life [8]: 19.8 min; Activity [9]: 20.7%; Activity [10]: -4.7%; clearance [11]: 56 mL/min/kg; Activity [12]: 2.5%; Vd [13]: 0.49 L/kg; Activity [14]: 26.3%; Activity [15]: 4.4%
CCCCC[C@H](O)/C=C/[C@H]1[C@H](O)CC(=O)[C@@H]1C/C=C\CCCC(=O)O [DINOPROSTONE],–,–,2.1 nM,EC50 [16]: 0.7 nM
